Tests used:
[1] = test system: L1210; test: Inhibitory activity against L1210 leukemia cells; type: functional, cell-based; conditions: Mus musculus
Method in brief: (§1)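 Murine L1210 lymphoid leukemia cells, human Molt 4/C8 T-lymphocytes and human CEM T-lymphocytes were tested up to a maximum concentration of 500 µM, and the read-out was IC50 (µM).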

[2] = test system: CCRF-CEM; test: Inhibitory concentration against CEM T-lymphocytes; type: functional, cell-based; conditions: Homo sapiens; method in brief: as §1
[3] = test system: P388; test: Inhibitory activity against Murine P388 cells; type: functional, cell-based; conditions: Mus musculus
[4] = Inhibitory concentration against proliferation of human Molt 4/C8 cells; type: functional, cell-based; conditions: Molt4/C8; method in brief: as §1
[5] = Partition coefficient (logP); type: physicochemical; conditions: octanol/water
[6] = test system: L1210; test: Effect on proliferation of leukemia L1210 cells; type: functional, cell-based; conditions: Mus musculus; method in brief: as §1
[7] = test system: L1210; test: Effect on protein biosyntheses in leukemia L1210 cells; type: functional, cell-based; conditions: Mus musculus
Method in brief: (§2)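 L1210 cells, ~2 × 10⁵ per well, were exposed to a range of concentrations together with 0.25 µCi of [methyl-³H]deoxythymidine (DNA), [5-³H]uridine (RNA) or [3,4-³H]leucine (protein). They were incubated 20 h at 37 °C. Radioactivity in the trichloroacetic acid-insoluble fraction was then counted by liquid scintillation.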

[8] = test system: L1210; test: Effect on DNA biosyntheses in leukemia L1210 cells; type: functional, cell-based; conditions: Mus musculus; method in brief: as §2
[9] = test system: L1210; test: Effect on RNA biosyntheses in leukemia L1210 cells; type: functional, cell-based; conditions: Mus musculus; method in brief: as §2

Row | IC50 [1] [µM] | IC50 [2] [µM] | IC50 [3] [µM] | logP [5] | IC50 [6] [µM] | IC50 [7] [µM] | IC50 [8] [µM] | IC50 [9] [µM] | Structure (SMILES) | IC50 [4] [µM]
1 | 10.8 | 7.22 | 12.6 | – | – | – | – | – | O=C1/C(=C/c2ccccc2[N+](=O)[O-])CCc2ccccc21 | 8.12
2 | 64.2 | 46.8 | > 50 | – | – | – | – | – | O=C1/C(=C/c2ccccc2Br)Cc2ccccc21 | 95.4
3 | 210 | 9.77 | 13.1 | – | – | – | – | – | O=C1/C(=C/c2ccc(Cl)c(Cl)c2)CCc2ccccc21 | 28.6
4 | 7.98 | 1.88 | 2.61 | – | – | – | – | – | COc1ccc(/C=C2\CCc3ccccc3C2=O)c(OC)c1 | 1.69
5 | 34.4 | 8.73 | 17.2 | – | – | – | – | – | O=C1/C(=C/c2ccc(Cl)cc2Cl)CCc2ccccc21 | 28.4
6 | 22.8 | 20.8 | 21.8 | – | – | – | – | – | O=C1/C(=C/c2ccccc2F)CCc2ccccc21 | 36
7 | 61.2 | 43.2 | 15.2 | 4.92 | – | – | – | – | Cc1ccccc1/C=C1\CCCc2ccccc2C1=O | 36.2
8 | 64.4 | 8.56 | 15.9 | – | – | – | – | – | COc1ccccc1/C=C/C(=O)c1ccccc1 | 8.45
9 | 42.3 | 18.4 | 12.7 | 5.04 | – | – | – | – | O=C1/C(=C/c2ccccc2Cl)CCCc2ccccc21 | 37.1
10 | 170 | 58.2 | 28.4 | – | 170 | 167 | 407 | 292 | COc1ccccc1/C=C1\Cc2ccccc2C1=O | 308
11 | 50.2 | 43.2 | 17.7 | – | – | – | – | – | Cc1ccccc1/C=C1\CCc2ccccc2C1=O | 41.4
12 | > 100 | 28 | 8.19 | 4.13 | – | – | – | – | COc1ccc(/C=C2\CCCc3ccccc3C2=O)cc1OC | > 20
13 | 37 | 32.1 | 19.8 | 5.04 | – | – | – | – | O=C1/C(=C/c2ccccc2Br)CCCc2ccccc21 | 38.4
14 | 214 | 37.6 | 28.7 | – | – | – | – | – | COc1cccc(/C=C2\Cc3ccccc3C2=O)c1OC | 53
15 | 38.2 | 28.7 | 12.3 | – | – | – | – | – | COc1cccc(/C=C2\CCc3ccccc3C2=O)c1OC | 41.3
16 | > 500 | > 500 | > 50 | – | – | – | – | – | O=C1/C(=C/c2ccc(Cl)cc2Cl)Cc2ccccc21 | > 500
17 | 59.1 | 13.8 | 7.58 | – | – | – | – | – | O=C(/C=C/c1ccc([N+](=O)[O-])cc1)c1ccccc1 | 8.32
18 | 82.9 | 8.9 | 15.3 | – | – | – | – | – | O=C(/C=C/c1cccc([N+](=O)[O-])c1)c1ccccc1 | 8.53
19 | 46.1 | 28.9 | 18 | 4.69 | – | – | – | – | COc1ccccc1/C=C1\CCCc2ccccc2C1=O | 37.1
20 | > 500 | > 500 | > 50 | – | – | – | – | – | COc1cc(/C=C2\Cc3ccccc3C2=O)cc(OC)c1OC | > 500
21 | 35.8 | 11.7 | 8.68 | 4.29 | – | – | – | – | COc1cc(/C=C2\CCCc3ccccc3C2=O)cc(OC)c1OC | 23.1

Row | IC50 [1] [µM] | IC50 [2] [µM] | IC50 [3] [µM] | logP [5] | IC50 [6] [µM] | IC50 [7] [µM] | IC50 [8] [µM] | IC50 [9] [µM] | Structure (SMILES) | IC50 [4] [µM]
22 | 152 | 57 | 26.5 | – | – | – | – | – | O=C1/C(=C/c2ccccc2Cl)Cc2ccccc21 | 128
23 | 264 | 286 | 23.9 | – | – | – | – | – | COc1ccc(/C=C2\Cc3ccccc3C2=O)cc1OC | 468
24 | > 500 | 407 | 14 | 5.65 | – | – | – | – | O=C1/C(=C/c2ccc(Cl)cc2Cl)CCCc2ccccc21 | > 500
25 | 150 | 47.1 | 31.7 | – | – | – | – | – | O=C1/C(=C/c2ccccc2F)Cc2ccccc21 | 54.2
26 | 208 | 56.5 | 23.9 | – | – | – | – | – | Cc1ccccc1/C=C1\Cc2ccccc2C1=O | 154
27 | 45.1 | 8.55 | 9.75 | – | – | – | – | – | COc1cccc(/C=C/C(=O)c2ccccc2)c1 | 7.94
28 | 60.4 | 28.2 | 13.2 | 4.55 | – | – | – | – | O=C1/C(=C/c2ccccc2F)CCCc2ccccc21 | 42.1
29 | 33.4 | 25.4 | 19.7 | – | – | – | – | – | O=C1/C(=C/c2ccccc2Br)CCc2ccccc21 | 36.8
30 | 42 | 8.56 | 5.69 | – | – | – | – | – | COc1ccc(/C=C2\CCc3ccccc3C2=O)cc1OC | 11.6
31 | > 500 | 142 | 8.58 | 4.54 | – | – | – | – | COc1cccc(/C=C2\CCCc3ccccc3C2=O)c1OC | > 500
32 | 45.7 | 11.8 | 12.2 | 5.71 | – | – | – | – | O=C1/C(=C/c2ccc(Cl)c(Cl)c2)CCCc2ccccc21 | 18.2
33 | 47 | 16.2 | 36.5 | 4.07 | – | – | – | – | O=C1/C(=C/c2ccccc2[N+](=O)[O-])CCCc2ccccc21 | 40
34 | 30 | 8.8 | 17.5 | – | – | – | – | – | O=C1/C(=C/c2ccccc2Cl)CCc2ccccc21 | 29.6
35 | 31.2 | 7.04 | 6.72 | – | – | – | – | – | COc1cc(/C=C2\CCc3ccccc3C2=O)cc(OC)c1OC | 8.28
36 | 14 | 87.1 | 13 | – | – | – | – | – | COc1ccc(/C=C2\Cc3ccccc3C2=O)c(OC)c1 | 48.5
37 | 7.61 | 3.53 | 0.74 | – | 7.61 | 17.2 | 14.7 | 11.7 | O=C1/C(=C/c2ccccc2[N+](=O)[O-])Cc2ccccc21 | 2.54
38 | 30.4 | 8.6 | 3.74 | – | – | – | – | – | O=C(/C=C/c1ccccc1[N+](=O)[O-])c1ccccc1 | 8.38
39 | > 500 | 397 | 25 | – | – | – | – | – | O=C1/C(=C/c2ccc(Cl)c(Cl)c2)Cc2ccccc21 | > 500
40 | 40.5 | 12.6 | 17.5 | – | – | – | – | – | COc1ccccc1/C=C1\CCc2ccccc2C1=O | 31.3
41 | 12.4 | 48.4 | 7.82 | 5.01 | – | – | – | – | COc1ccc(/C=C2\CCCc3ccccc3C2=O)c(OC)c1 | 71.4
42 | 50.4 | 33.5 | 10.6 | – | – | – | – | – | COc1ccc(/C=C/C(=O)c2ccccc2)cc1 [4-METHOXY CHALCONE] | 30

Row | Structure (SMILES) | IC50 [1] [µM] | IC50 [2] [µM] | IC50 [3] [µM] | logP [5] | IC50 [6] [µM] | IC50 [7] [µM] | IC50 [8] [µM] | IC50 [9] [µM] | IC50 [4] [µM]
43 | N[C@@H](Cc1ccc(N(CCCl)CCCl)cc1)C(=O)O | – | – | – | – | – | – | > 100 | > 100 | –

Reference: ChEMBL document CHEMBL1135506, “Correlations between cytotoxicity and topography of some 2-arylidenebenzocycloalkanones determined by X-ray crystallography” (J Med Chem, 2002)
